Measured values: ChEMBL document CHEMBL1153806, “Preclinical efficacy of a carboxylesterase 2-activated prodrug of doxazolidine” (J Med Chem, 2009)
Active and inactive are the calls of the source. The rule behind the calls is not given here.

What was measured:
Mus musculus [1] = test: Toxicity in athymic nude mouse xenografted with human NCI-H1435 cells expressing CES2 gene assessed as lipid […] in hepatocytes administered with six iv injection of 3 to 4 mg/kg by hematoxylin/eosin staining-based microscopy; type: organism-based, Hepatocyte; set-up: dose 3-4 mg/kg, route intravenous
Method in brief: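 Female athymic nude mice, 4–6 weeks old, 10 per group. About 2 × 10⁶ H1435 cells were implanted s.c. into the left flank. I.v. tail-vein doses (Dox-equivalent) were given on days 7, 14, 21, 56, 63 and 70 in 5% DMSO/95% D5W. At sacrifice, organs were fixed in 10% formalin for 24 h and paraffin-embedded. Sections were cut at 4 µm and stained with hematoxylin/eosin for microscopy.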

HepG2 = test: Antitumor activity against human HepG2 cells expressing CES2 gene xenografted in NOD/SCID mouse assessed as inhibition of tumor growth at 4 to 5 mg/kg, iv administered on day 7, 14 and 21 after tumor implantation; type: functional, organism-based
Method in brief: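 NOD/SCID females, 4–6 weeks old, each given ~1.5 × 10⁷ N-Hep G2 cells s.c. in the left flank; 10 mice/group. Dosed i.v. by tail vein on days 7, 14 and 21, in mg/kg Dox-equivalent, from DMSO diluted into D5W (5% DMSO/95% D5W), 100 µL/mouse. Vehicle-only controls. The 3 mg/kg group was redosed at 5 mg/kg on days 45 and 52. Tumor volume (π × short diameter² × long diameter/6) measured weekly.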

[2] = Toxicity in NOD/SCID mouse xenografted with human HepG2 cells expressing CES2 gene assessed as mortality rate at 3 mg/kg, iv administered on day 7, 14 and 21 after tumor implantation; type: organism-based; set-up: dose 3 mg/kg, route intravenous; settings: in vivo, read-out: Activity
Method in brief: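 Female NOD/SCID mice, 4–6 weeks old, 10 per group. About 1.5 × 10⁷ N-Hep G2 cells were injected s.c. into the left flank. Tail-vein i.v. dosing (mg/kg Dox-equivalent weight) was given on days 7, 14 and 21. Vehicle was 5% DMSO/95% D5W, and controls received vehicle only. Body weight was measured weekly over the first 5 weeks. Survival was followed to study end.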

NCI-H1435 [3] = test: Antitumor activity against human NCI-H1435 cells expressing CES2 gene xenografted in athymic nude mouse assessed as inhibition of tumor growth at 2.5 mg/kg, iv administered on day 7, 14 and 21 after tumor implantation; type: functional, organism-based; set-up: dose 2.5 mg/kg
Method in brief: (§1)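 Athymic nude females, 4–6 weeks old, given ~2 × 10⁶ H1435 cells s.c. in the left flank on day 0; 10 mice/group. I.v. tail-vein doses (Dox-equivalent mg/kg) in 5% DMSO/95% D5W on days 7, 14 and 21, with all groups retreated on days 56, 63 and 70; vehicle controls. Caliper volume π × short² × long/6. Cube roots analysed with day-7 size as baseline covariate, by period.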

NCI-H1435 [4] = test: Antitumor activity against human NCI-H1435 cells expressing CES2 gene xenografted in pentyl PABC-doxazolidine-pretreated athymic nude mouse assessed as inhibition of tumor growth at 2.5 mg/kg, iv administered on day 56 after tumor implantation; type: functional, organism-based; set-up: dose 2.5 mg/kg; method in brief: as §1
NCI-H1435 [5] = test: Antitumor activity against human NCI-H1435 cells expressing CES2 gene xenografted in pentyl PABC-doxazolidine-pretreated athymic nude mouse assessed as inhibition of tumor growth at 2.5 mg/kg, iv administered on day 63 after tumor implantation; type: functional, organism-based; set-up: dose 2.5 mg/kg; method in brief: as §1
NCI-H1435 [6] = test: Antitumor activity against human NCI-H1435 cells expressing CES2 gene xenografted in pentyl PABC-doxazolidine-pretreated athymic nude mouse assessed as inhibition of tumor growth at 2.5 mg/kg, iv administered on day 70 after tumor implantation; type: functional, organism-based; set-up: dose 2.5 mg/kg; method in brief: as §1
Mus musculus [7] = test: Toxicity in athymic nude mouse xenografted with human NCI-H1435 cells expressing CES2 gene at 3 to 4 mg/kg, iv administered on day 7, 14 and 21 after tumor implantation; type: organism-based; set-up: dose 3-4 mg/kg, route intravenous; settings: in vivo
Mus musculus [8] = test: Toxicity in athymic nude mouse xenografted with human NCI-H1435 cells expressing CES2 gene assessed as occurrence of diarrhea at 3 to 4 mg/kg, iv administered on day 7, 14 and 21 after tumor implantation; type: organism-based; set-up: dose 3-4 mg/kg, route intravenous; settings: in vivo
Mus musculus [9] = test: Toxicity in NOD/SCID mouse xenografted with human HepG2 cells expressing CES2 gene assessed as occurrence of diarrhea at 3 mg/kg, iv administered on day 7, 14 and 21 after tumor implantation; type: organism-based; set-up: dose 3 mg/kg, route intravenous; settings: in vivo
NCI-H1435 [10] = test: Antitumor activity against human NCI-H1435 cells expressing CES2 gene xenografted in athymic nude mouse assessed as reduction in tumor size at 2.5 mg/kg, iv administered on day 7, 14 and 21 after tumor implantation; type: functional, organism-based; set-up: dose 2.5 mg/kg; method in brief: as §1
NCI-H1435 [11] = test: Antitumor activity against human NCI-H1435 cells expressing CES2 gene xenografted in athymic nude mouse assessed as slowing of tumor growth at 2.5 mg/kg, iv administered as three weekly infusion from day 21 to 56 after tumor implantation; type: functional, organism-based; set-up: dose 2.5 mg/kg; method in brief: as §1
Mus musculus [12] = test: Toxicity in athymic nude mouse xenografted with human NCI-H1435 cells expressing CES2 gene assessed as myofibril disorganization and vacuolization of heart tissue administered with six iv injection of 2.5 mg/kg by hematoxylin/eosin staining-based microscopy; type: organism-based; set-up: dose 2.5 mg/kg, route intravenous; settings: in vivo
Method in brief: (§2)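 Hearts and livers taken from the H1435 nude-mouse study (six i.v. injections) after CO₂/cervical dislocation. Fixed in 10% formalin for 24 h, paraffin-embedded, and cut at 4 µm. Slides deparaffinized in xylene and ethanol, stained with Mayer's hematoxylin for 2 min, blued in 1% ammonium hydroxide, and counterstained with eosin for 30 s. Examined by light microscopy.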

Mus musculus [13] = test: Toxicity in athymic nude mouse xenografted with human NCI-H1435 cells expressing CES2 gene assessed as occurrence of cardiomyocyte necrosis administered with six iv injection of 2.5 mg/kg by hematoxylin/eosin staining-based microscopy; type: organism-based; set-up: dose 2.5 mg/kg, route intravenous; settings: in vivo; method in brief: as §2
Mus musculus [14] = test: Toxicity in athymic nude mouse xenografted with human NCI-H1435 cells expressing CES2 gene assessed as appearance of fibrotic damage in heart tissue administered with six iv injection of 2.5 mg/kg by hematoxylin/eosin staining-based microscopy; type: organism-based; set-up: dose 2.5 mg/kg, route intravenous; settings: in vivo; method in brief: as §2
Mus musculus [15] = test: Toxicity in athymic nude mouse xenografted with human NCI-H1435 cells expressing CES2 gene assessed as uniformity in punktate staining pattern of hepatocytes administered with six iv injection of 2.5 mg/kg by hematoxylin/eosin staining-based microscopy; type: organism-based, Hepatocyte; set-up: dose 2.5 mg/kg, route intravenous; method in brief: as §2
Mus musculus [16] = test: Toxicity in athymic nude mouse xenografted with human NCI-H1435 cells expressing CES2 gene assessed as occurrence of fatty liver administered with six iv injection of 2.5 mg/kg by hematoxylin/eosin staining-based microscopy; type: organism-based; set-up: dose 2.5 mg/kg, route intravenous; settings: in vivo; method in brief: as §2
Mus musculus [17] = test: Toxicity in athymic nude mouse xenografted with human NCI-H1435 cells expressing CES2 gene assessed as vacuolar degeneration of kidney tissue administered with six iv injection of 2.5 mg/kg by hematoxylin/eosin staining-based microscopy; type: organism-based; set-up: dose 2.5 mg/kg, route intravenous; settings: in vivo
Method in brief: (§3)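 Kidney and ileum taken from the H1435 nude-mouse study (six i.v. injections). Formalin-fixed for 24 h, paraffin-embedded, and cut into 4 µm sections. Sections deparaffinized in xylene, rehydrated through an ethanol series, stained in Harris hematoxylin for 50 s with eosin, then dehydrated and mounted. Morphology assessed by microscopy.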

Mus musculus [18] = test: Toxicity in athymic nude mouse xenografted with human NCI-H1435 cells expressing CES2 gene assessed as vacuolar damage in ileum administered with six iv injection of 2.5 mg/kg by hematoxylin/eosin staining-based microscopy; type: organism-based; set-up: dose 2.5 mg/kg, route intravenous; settings: in vivo; method in brief: as §3
Mus musculus [19] = test: Toxicity in athymic nude mouse xenografted with human NCI-H1435 cells expressing CES2 gene assessed as inflammatory cell infiltration in ileum administered with six iv injection of 2.5 mg/kg by hematoxylin/eosin staining-based microscopy; type: organism-based; set-up: dose 2.5 mg/kg, route intravenous; settings: in vivo; method in brief: as §3

Structure (SMILES)	Activity (Mus musculus [1])	inhibition (HepG2)	mortality [2] [%]	inhibition (NCI-H1435 [3])	inhibition (NCI-H1435 [4])	inhibition (NCI-H1435 [5])	inhibition (NCI-H1435 [6])	Activity (Mus musculus [7])	Activity (Mus musculus [8])	Activity (Mus musculus [9])	Activity (NCI-H1435 [10])	Activity (NCI-H1435 [11])	Activity (Mus musculus [12])	Activity (Mus musculus [13])	Activity (Mus musculus [14])	Activity (Mus musculus [15])	Activity (Mus musculus [16])	Activity (Mus musculus [17])	Activity (Mus musculus [18])	Activity (Mus musculus [19])
COc1cccc2c1C(=O)c1c(O)c3c(c(O)c1C2=O)C[C@@](O)(C(=O)CO)C[C@@H]3O[C@H]1C[C@@H]2NCO[C@@H]2[C@H](C)O1 [DOXAZOLIDINE]	Toxic	–	–	–	–	–	–	–	–	–	–	–	–	–	–	–	–	–	–	–
COc1cccc2c1C(=O)c1c(O)c3c(c(O)c1C2=O)C[C@@](O)(C(=O)CO)C[C@@H]3O[C@H]1C[C@H](N)[C@H](O)[C@H](C)O1 [DOXORUBICIN]	Toxic	Active	70	Active	inactive	inactive	inactive	Non-toxic	Non-toxic	Non-toxic	Active	Active	Toxic	Toxic	Toxic	Non-toxic	Non-toxic	Toxic	Non-toxic	Non-toxic
